The test system of series [1] is H9. Kind of series: The compound was tested for anti HIV activity in H9 lymphocytes; No suppression. Format: functional, cell-based, Homo sapiens.
Series [2] deals with Human immunodeficiency virus 1. The series can be described thus: Anti-HIV activity in H9 lymphocytes. Format: functional, organism-based.
Series [3] is described as follows: Therapeutic index value against H9 lymphocytes; No suppression. Format: cell-based. The note with it: human.
The test system of series [4] is Human immunodeficiency virus 1. The series can be described thus: Antiviral activity against HIV-1 in H9 lymphocytes. Format: functional, organism-based.
Series [5] is described as follows: Therapeutic index in H9 lymphocytes. Format: cell-based. The note with it: human, read-out: Therapeutic index.
The subject of series [6] is CEM-SS. The series can be described thus: The compound was tested for anti HIV activity in CEM-SS cell lines. Format: functional, cell-based. The note with it: Homo sapiens. The essentials: (§1)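 Run at NCI in the CEM-SS T4 lymphocyte line. The agent was dissolved in DMSO, diluted 1:100 in medium, then serially diluted in half-log10 steps, giving a 1:200 final compound dilution. Cells were added, followed shortly by HIV-1, and incubated for 6 days at 37 °C in 5% CO2. Viable cells were read by XTT formazan spectrophotometry, with microscopic confirmation. Drug-treated infected wells were compared against drug-treated uninfected (toxicity) wells and untreated controls.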

Series [7] is described as follows: Therapeutic index value of the cpmpound against CEM-SS cells. Format: cell-based. The note with it: human, read-out: Therapeutic index. The essentials: as §1
For series [8], the system named is CEM-SS. The series can be described thus: The compound was tested for anti HIV activity in CEM-SS cell lines; Inactive. Format: functional, cell-based, Homo sapiens. The essentials:
as §1

A short description of series [9]: Therapeutic index value of the cpmpound against CEM-SS cells; Inactive. Format: cell-based. The settings on record: human. The essentials:
as §1

Structures are written as SMILES.

Consider `Cc1cc(=O)oc2c3c(ccc12)OC(C)(C)[C@H](OC(=O)CC(C)C)[C@@H]3OC(=O)CC(C)C`, for which, in series [1], the EC50 (in general, the concentration needed to bring the measured effect to its halfway point) is “Not Active”. For the same compound, it took 42 µM to reach half-maximal inhibition in series [2] (Human immunodeficiency virus 1) (IC50). Moreover, the Therapeutic index result in series [3] is recorded as “Not Active”.
Compound `CC1(C)Oc2ccc3c(-c4ccccc4)cc(=O)oc3c2[C@@H](OC(=O)C23CCC(C)(C(=O)O2)C3(C)C)[C@H]1OC(=O)C12CCC(C)(C(=O)O1)C2(C)C` (stereo partly drawn) yielded an EC50 in series [4] of 120 nM. Besides, in [2] (Human immunodeficiency virus 1), the IC50 – broadly, the concentration at which inhibition is half-maximal – was above 143 µM. Also, the selectivity ratio in series [5] was above 1190.
With `CC(C)c1cc(=O)oc2c3c(ccc12)OC(C)(C)[C@H](OC(=O)C12CCC(C)(C(=O)O1)C2(C)C)[C@@H]3OC(=O)C12CCC(C)(C(=O)O1)C2(C)C` (stereo partly drawn), the 50% effective concentration (EC50) in [6] turned out to be 0.584 µM; in [4] it was 31.5 nM. The IC50 in series [6] is above 128 µM; in [2] (Human immunodeficiency virus 1) it was above 151 µM. Also, the selectivity ratio is above 219 in series [7] and above 4790 in series [5].
`CC1(C)Oc2ccc3c(C(F)(F)F)cc(=O)oc3c2[C@@H](OC(=O)C23CCC(C)(C(=O)O2)C3(C)C)[C@H]1OC(=O)C12CCC(C)(C(=O)O1)C2(C)C` (stereo partly drawn) displayed an EC50 in [4] of 1810 nM. In series [2] (Human immunodeficiency virus 1), this compound showed an IC50 above 145 µM. Also, in [5], the selectivity ratio was above 80.1.
Turning to `COc1cc2ccc3c(c2oc1=O)[C@@H](OC(=O)C12CCC(C)(C(=O)O1)C2(C)C)[C@@H](OC(=O)C12CCC(C)(C(=O)O1)C2(C)C)C(C)(C)O3` (stereo partly drawn), the figures for the EC50 in series [6] and in series [4] were 0.494 µM and 2.38 nM, respectively. Besides, the IC50 in series [6] was 16.8 µM; in [2] (Human immunodeficiency virus 1) it was above 153 µM. In addition, the selectivity ratio in [7] was 34; in series [5] it was above 64300.
With `Cc1cc(=O)oc2c3c(ccc12)OC(C)(C)[C@H](OC(=O)C12CCC(C)(C(=O)O1)C2(C)C)[C@@H]3OC(=O)C12CCC(C)(C(=O)O1)C2(C)C` (stereo in doubt; 19), in series [2], the concentration for half-maximal inhibition (IC50) is above 157 µM.
For `CC(=O)O[C@@H]1[C@H](OC(=O)C23CC4CC(CC(C4)C2)C3)c2c(ccc3c(C)cc(=O)oc23)OC1(C)C`, a half-maximal response in series [4] (EC50) required 1140 nM. Further, the concentration for half-maximal inhibition (IC50) in [2] (Human immunodeficiency virus 1) is 19 µM. Besides, the selectivity ratio in series [5] turned out to be 16.7.
Turning to `Cc1cc(=O)oc2c3c(ccc12)OC(C)(C)[C@H](O)[C@@H]3OC(=O)C12CC3CC(CC(C3)C1)C2`, the EC50 result in series [1] is “Not Active”. In [2] (Human immunodeficiency virus 1), the IC50 stood at 43.2 µM. The Therapeutic index result in [3] is given as “Not Active”.
Consider `Cc1cc2c(c3oc(=O)ccc13)[C@@H](OC(=O)C13CCC(C)(C(=O)O1)C3(C)C)[C@@H](OC(=O)C13CCC(C)(C(=O)O1)C3(C)C)C(C)(C)O2` (stereo partly drawn), for which the figures for the concentration for a half-maximal effect (EC50) in [6] and in series [4] were 0.0635 µM and 0.000239 nM, respectively. For the same compound, the IC50 is above 200 µM in series [6] and above 95 µM in series [2] (Human immunodeficiency virus 1). Moreover, the selectivity ratio is above 3150 in [7] and above 3.97e+08 in series [5].
`Cc1cc(=O)oc2c3c(ccc12)OC(C)(C)[C@H](OS(=O)(=O)CC12CCC(CC1=O)C2(C)C)[C@@H]3O` (stereo in doubt; 23): the EC50 entry in series [1] is “Not Active”. The same compound registered a 50% inhibitory concentration (IC50) in series [2] (Human immunodeficiency virus 1) of 45 µM. Further, the Therapeutic index entry in series [3] is “Not Active”.
In [6], `Cc1cn([C@H]2C[C@H](N=[N+]=[N-])[C@@H](CO)O2)c(=O)[nH]c1=O` [ZIDOVUDINE] showed a concentration giving a half-maximal response (EC50) of 0.0038 µM and an IC50 above 1 µM. The compound also registered an EC50 in series [4] of 4500 nM.
Compound `Cc1cc(=O)oc2c3c(ccc12)OC(C)(C)[C@H](O)[C@@H]3OC(=O)C12CCC(C)(C(=O)O1)C2(C)C` (stereo partly drawn) displayed an IC50 in [2] (Human immunodeficiency virus 1) above 219 µM.
As to `COc1cc2c(c3oc(=O)ccc13)[C@@H](OC(=O)C13CCC(C)(C(=O)O1)C3(C)C)[C@@H](OC(=O)C13CCC(C)(C(=O)O1)C3(C)C)C(C)(C)O2` (stereo partly drawn), the results for the EC50 in series [6] and in [4] were 0.128 µM and 0.192 nM, respectively. The IC50 in [6] was above 200 µM; in [2] (Human immunodeficiency virus 1), above 153 µM. The selectivity ratio in [7] is above 1560; in [5], above 797000.
`COc1cc2ccc(=O)oc2c2c1OC(C)(C)[C@H](OC(=O)C13CCC(C)(C(=O)O1)C3(C)C)[C@@H]2OC(=O)C12CCC(C)(C(=O)O1)C2(C)C` (stereo partly drawn): the IC50 in series [6] was above 200 µM; in series [2] (Human immunodeficiency virus 1), above 153 µM. The EC50 entry is “Not Active” in series [8] and 15800 nM in [4]. Further, the Therapeutic index entry in [9] is reported as “Not Active”. In addition, the selectivity ratio in series [5] was above 9.68.
Compound `Cc1cc(=O)oc2c3c(ccc12)OC(C)(C)[C@H](OC(=O)C12CCC(C)(C(=O)O1)C2(C)C)[C@@H]3OC(=O)C12CC3CC(CC(C3)C1)C2` (stereo partly drawn) displayed an EC50 in series [4] of 600 nM. In series [2] (Human immunodeficiency virus 1), this compound showed an IC50 of 21.3 µM. Further, in series [5], the selectivity ratio came to 35.5.
As to `COc1cc(=O)oc2c3c(ccc12)OC(C)(C)[C@H](OC(=O)C12CCC(C)(C(=O)O1)C2(C)C)[C@@H]3OC(=O)C12CCC(C)(C(=O)O1)C2(C)C` (stereo partly drawn), the EC50 is 0.125 µM in [6] and 2.99 nM in [4]. Besides, the half-inhibitory concentration (IC50) in series [6] was above 200 µM; in series [2] (Human immunodeficiency virus 1), above 153 µM. For the same compound, the results for the selectivity ratio in series [7] and in series [5] were above 1600 and above 51200, respectively.
Take `Cc1cc(=O)oc2c3c(ccc12)OC(C)(C)[C@H](OC(=O)Nc1cccc2ccccc12)[C@@H]3OC(=O)Nc1cccc2ccccc12`: the 50% effective concentration (EC50) result in series [1] is reported as “Not Active”. Moreover, the IC50 in series [2] (Human immunodeficiency virus 1) amounted to 98 µM. For the same compound, the Therapeutic index entry in series [3] was “Not Active”.
Take `CC1(C)Oc2ccc3ccc(=O)oc3c2[C@@H](OC(=O)C23CCC(C)(C(=O)O2)C3(C)C)[C@H]1OC(=O)C12CCC(C)(C(=O)O1)C2(C)C` (stereo partly drawn): the EC50 in series [6] stood at 0.26 µM; in [4], 0.256 nM. Besides, the IC50 in series [6] was determined as 26 µM; in series [2] (Human immunodeficiency virus 1) it was 35 µM. For the same compound, the values for the selectivity ratio in series [7] and in series [5] were 100 and 137000, respectively.
`CC(=O)O[C@@H]1c2c(ccc3c(C)cc(=O)oc23)OC(C)(C)[C@@H]1OC(C)=O` had a 50% effective concentration (EC50) in series [4] of 83100 nM. Moreover, the IC50 in series [2] (Human immunodeficiency virus 1) is 171 µM. In addition, the selectivity ratio in series [5] was 2.06.
Turning to `Cc1cc2ccc3c(c2oc1=O)[C@@H](OC(=O)C12CCC(C)(C(=O)O1)C2(C)C)[C@@H](OC(=O)C12CCC(C)(C(=O)O1)C2(C)C)C(C)(C)O3` (stereo partly drawn), the EC50 in series [6] was 0.213 µM; in [4], 0.0525 nM. Besides, the values for the half-maximal inhibitory concentration (IC50) in [6] and in series [2] (Human immunodeficiency virus 1) were above 12.5 µM and above 113 µM, respectively. The selectivity ratio in series [7] was above 58.7; in [5], above 2.15e+06.
Consider `Cc1cc(=O)oc2c3c(ccc12)OC(C)(C)[C@H](OC(=O)c1cccc(Br)c1)[C@@H]3OC(=O)c1cccc(Br)c1`, for which the EC50 result in series [1] was “Not Active”. In series [2] (Human immunodeficiency virus 1), this compound had an IC50 above 91.6 µM. Also, in series [3], the Therapeutic index entry is on record as “Not Active”.
In the case of `Cc1cc(=O)oc2c3c(ccc12)OC(C)(C)[C@H](OC(=O)C12CCC(C)(C(=O)O1)C2(C)C)[C@@H]3OC(=O)C12CCC(C)(C(=O)O1)C2(C)C` (stereo in doubt; 8), in series [6], it took 0.0635 µM to reach a half-maximal effect (EC50) and the IC50 is above 200 µM. Moreover, in series [7], the selectivity ratio was above 3150. Besides, in series [2] (Human immunodeficiency virus 1), the IC50 is above 126 µM.
Regarding `Cc1cc(=O)oc2c3c(ccc12)OC(C)(C)[C@H](OS(=O)(=O)CC12CCC(CC1=O)C2(C)C)[C@@H]3O` (stereo in doubt; 22), in series [2], the IC50 is 42 µM.
In the case of `Cc1cc2ccc(=O)oc2c2c1OC(C)(C)[C@H](OC(=O)C13CCC(C)(C(=O)O1)C3(C)C)[C@@H]2OC(=O)C12CCC(C)(C(=O)O1)C2(C)C` (stereo partly drawn), the EC50 came out at 0.376 µM in series [6] and 151 nM in [4]. In addition, the IC50 in [6] was above 200 µM; in series [2] (Human immunodeficiency virus 1), 33 µM. Besides, the selectivity ratio in [7] is above 532; in series [5], 218.
For the compound `CCCc1cc(=O)oc2c3c(ccc12)OC(C)(C)[C@H](OC(=O)C12CCC(C)(C(=O)O1)C2(C)C)[C@@H]3OC(=O)C12CCC(C)(C(=O)O1)C2(C)C` (stereo partly drawn), the EC50 is 0.763 µM in series [6] and 17.5 nM in [4]. Moreover, the IC50 in series [6] was above 200 µM; in series [2] (Human immunodeficiency virus 1) it was above 151 µM. Further, the selectivity ratio in series [7] is above 262; in [5], above 8630.
`CC(=O)O[C@@H]1[C@H](OC(=O)C23CCC(C)(C(=O)O2)C3(C)C)c2c(ccc3c(C)cc(=O)oc23)OC1(C)C` (stereo partly drawn) yielded a concentration for a half-maximal effect (EC50) in [4] of 55.2 nM. This compound also registered a 50% inhibitory concentration (IC50) in [2] (Human immunodeficiency virus 1) of 123 µM. Besides, the selectivity ratio in series [5] worked out at 2230.

Source of the values: ChEMBL document CHEMBL1132174, “Anti-AIDS agents. 37. Synthesis and structure-activity relationships of (3'R,4'R)-(+)-cis-khellactone derivatives as novel potent anti-HIV agents” (J Med Chem, 1999).
